Results reported in ChEMBL document CHEMBL3272035, “(Vinylaryloxy)acetic acids. A new class of diuretic agents. 1. (Diacylvinylaryloxy)acetic acids” (J Med Chem, 1976).

Key:
[1] = tested on: Canis familiaris; assay: Diuretic activity in mongrel dog anesthetized with sodium pentobarbital assessed as urine volume at 25 mg/kg, iv measured after 15 to 45 mins post dose (reference value: 1 to 4 ml/min); assay type: functional, Canis lupus familiaris
[2] = tested on: Canis familiaris; assay: Diuretic activity in mongrel dog anesthetized with sodium pentobarbital assessed as urine Na+ level at 1 mg/kg, iv measured after 15 to 45 mins post dose (reference value: 4 to 82 uequiv/min); assay type: functional, Canis lupus familiaris
[3] = tested on: Canis familiaris; assay: Diuretic activity in mongrel dog anesthetized with sodium pentobarbital assessed as urine K+ level at 1 mg/kg, iv measured after 15 to 45 mins post dose (reference value: 5 to 104 uequiv/min); assay type: functional, Canis lupus familiaris
[4] = tested on: Canis familiaris; assay: Diuretic activity in mongrel dog anesthetized with sodium pentobarbital assessed as urine Cl- level at 1 mg/kg, iv measured after 15 to 45 mins post dose (reference value: 2 to 64 uequiv/min); assay type: functional, Canis lupus familiaris
[5] = tested on: Canis familiaris; assay: Diuretic activity in mongrel dog anesthetized with sodium pentobarbital assessed as urine volume at 1 mg/kg, iv measured after 15 to 45 mins post dose (reference value: 1 to 4 ml/min); assay type: functional, Canis lupus familiaris
[6] = tested on: Canis familiaris; assay: Diuretic activity in mongrel dog anesthetized with sodium pentobarbital assessed as urine Na+ level at 25 mg/kg, iv measured after 15 to 45 mins post dose (reference value: 4 to 82 uequiv/min); assay type: functional, Canis lupus familiaris
[7] = tested on: Canis familiaris; assay: Diuretic activity in mongrel dog anesthetized with sodium pentobarbital assessed as urine K+ level at 25 mg/kg, iv measured after 15 to 45 mins post dose (reference value: 5 to 104 uequiv/min); assay type: functional, Canis lupus familiaris
[8] = tested on: Canis familiaris; assay: Diuretic activity in mongrel dog anesthetized with sodium pentobarbital assessed as urine Na+ level at 10 mg/kg, iv measured after 15 to 45 mins post dose (reference value: 4 to 82 uequiv/min); assay type: functional, Canis lupus familiaris
[9] = tested on: Canis familiaris; assay: Diuretic activity in mongrel dog anesthetized with sodium pentobarbital assessed as urine K+ level at 10 mg/kg, iv measured after 15 to 45 mins post dose (reference value: 5 to 104 uequiv/min); assay type: functional, Canis lupus familiaris
[10] = tested on: Canis familiaris; assay: Diuretic activity in mongrel dog anesthetized with sodium pentobarbital assessed as urine volume at 10 mg/kg, iv measured after 15 to 45 mins post dose (reference value: 1 to 4 ml/min); assay type: functional, Canis lupus familiaris
[11] = tested on: Canis familiaris; assay: Diuretic activity in mongrel dog anesthetized with sodium pentobarbital assessed as urine Na+ level at 0.1 mg/kg, iv measured after 15 to 45 mins post dose (reference value: 4 to 82 uequiv/min); assay type: functional, Canis lupus familiaris
[12] = tested on: Canis familiaris; assay: Diuretic activity in mongrel dog anesthetized with sodium pentobarbital assessed as urine K+ level at 0.1 mg/kg, iv measured after 15 to 45 mins post dose (reference value: 5 to 104 uequiv/min); assay type: functional, Canis lupus familiaris
[13] = tested on: Canis familiaris; assay: Diuretic activity in mongrel dog anesthetized with sodium pentobarbital assessed as urine volume at 0.1 mg/kg, iv measured after 15 to 45 mins post dose (reference value: 1 to 4 ml/min); assay type: functional, Canis lupus familiaris
[14] = tested on: Canis familiaris; assay: Diuretic activity in mongrel dog assessed as urine volume per 6 hrs at 1 mg/kg, po as gelatin capsules relative to control
[15] = tested on: Canis familiaris; assay: Diuretic activity in mongrel dog assessed as urine K+ level per 6 hrs at 1 mg/kg, po as gelatin capsules relative to control
[16] = tested on: Canis familiaris; assay: Diuretic activity in mongrel trained conscious dog assessed as urine volume per 6 hrs at 0.4 mg/kg, po as gelatin capsules relative to control
[17] = tested on: Canis familiaris; assay: Diuretic activity in mongrel trained conscious dog assessed as urine Na+ level per 6 hrs at 1 mg/kg, po as gelatin capsules relative to control
[18] = tested on: Canis familiaris; assay: Diuretic activity in mongrel trained conscious dog assessed as urine K+ level per 6 hrs at 0.4 mg/kg, po as gelatin capsules relative to control
[19] = tested on: Canis familiaris; assay: Diuretic activity in mongrel dog anesthetized with sodium pentobarbital assessed as urine Cl- level at 0.1 mg/kg, iv measured after 15 to 45 mins post dose (reference value: 2 to 64 uequiv/min); assay type: functional, Canis lupus familiaris
[20] = tested on: Canis familiaris; assay: Diuretic activity in mongrel dog […] assessed as urine volume per 6 hrs at 1.27 mg/kg, po as gelatin capsules relative to control; assay type: functional, Canis lupus familiaris
Outline: (§1)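 Conscious trained female mongrel dogs (8–10 kg), fasted overnight after 100 ml water the day before. On test day 250 ml water orally, then 500 ml 1 h later. Bladder emptied 1 h afterwards and compound or placebo given in gelatin capsules. Voided urine from metabolism cages pooled with catheter urine at 6 h; volume and Na+, K+, Cl− measured; geometric means.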

[21] = tested on: Canis familiaris; assay: Diuretic activity in mongrel dog assessed as urine K+ level per 6 hrs at 1.27 mg/kg, po as gelatin capsules relative to control
[22] = tested on: Canis familiaris; assay: Diuretic activity in mongrel dog assessed as urine Na+ level per 6 hrs at 1.27 mg/kg, po as gelatin capsules relative to control
[23] = tested on: Canis familiaris; assay: Diuretic activity in mongrel dog assessed as urine Cl- level per 6 hrs at 1.27 mg/kg, po as gelatin capsules relative to control
[24] = tested on: Canis familiaris; assay: Diuretic activity in mongrel trained conscious dog assessed as urine Na+ level per 6 hrs at 0.4 mg/kg, po as gelatin capsules relative to control
[25] = tested on: Canis familiaris; assay: Diuretic activity in mongrel trained conscious dog assessed as urine Cl- level per 6 hrs at 0.4 mg/kg, po as gelatin capsules relative to control
[26] = tested on: Canis familiaris; assay: Diuretic activity in mongrel dog anesthetized with sodium pentobarbital assessed as urine Cl- level at 10 mg/kg, iv measured after 15 to 45 mins post dose (reference value: 2 to 64 uequiv/min); assay type: functional, Canis lupus familiaris
[27] = tested on: Canis familiaris; assay: Diuretic activity in mongrel dog […] assessed as urine Na+ level per 6 hrs at 3 mg/kg, po as gelatin capsules relative to control; assay type: functional, Canis lupus familiaris; outline: as §1
[28] = tested on: Canis familiaris; assay: Diuretic activity in mongrel dog […] assessed as urine K+ level per 6 hrs at 3 mg/kg, po as gelatin capsules relative to control; assay type: functional, Canis lupus familiaris; outline: as §1
[29] = tested on: Canis familiaris; assay: Diuretic activity in mongrel dog […] assessed as urine Cl- level per 6 hrs at 3 mg/kg, po as gelatin capsules relative to control; assay type: functional, Canis lupus familiaris; outline: as §1
[30] = tested on: Canis familiaris; assay: Diuretic activity in mongrel dog […] assessed as urine volume per 6 hrs at 3 mg/kg, po as gelatin capsules relative to control; assay type: functional, Canis lupus familiaris; outline: as §1
[31] = Half life of the compound in DMF-phosphate buffer at pH 7.4 at 25 degC assessed as SH binding in presence of mercaptoacetic acid; assay type: physicochemical; conditions: DMF-phosphate buffer with mercaptoacetic acid
Outline: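 Minutes for half of a standard amount of compound to react with excess mercaptoacetic acid in DMF-phosphate buffer, pH 7.4, 25°.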

[32] = tested on: Canis familiaris; assay: Diuretic activity in mongrel dog assessed as urine Cl- level per 6 hrs at 1 mg/kg, po as gelatin capsules relative to control

Row | SMILES | Activity [2] [uEq/min] | Activity [3] [uEq/min] | Activity [4] [uEq/min] | Activity [5] [mL/min] | Activity [8] [uEq/min] | Activity [9] [uEq/min] | Activity [10] [mL/min] | further results
1 | CC(=O)C(=Cc1cc(OCC(=O)O)ccc1Cl)C(C)=O |  |  |  |  |  |  |  | Activity [1]: 1 mL/min
2 | CSC(c1ccc(OCC(=O)O)c(Cl)c1Cl)C(C(C)=O)C(C)=O (stereo unspecified) | 571 | 78 | 565 | 6 |  |  |  | 
3 | CCC(=O)C(=Cc1ccc(OCC(=O)O)c(Cl)c1Cl)C(=O)CC | 676 | 68 |  | 7 |  |  |  | 
4 | CC(=O)C(=Cc1ccc(OCC(=O)O)c2ccccc12)C(C)=O | 393 | 104 |  | 4 |  |  |  | 
5 | CC(=O)C(=Cc1ccc(OCC(=O)O)cc1Cl)C(C)=O | 1318 | 232 |  | 11 |  |  |  | 
6 | CC(=O)C(=Cc1ccc(OC(C)C(=O)O)c(Cl)c1Cl)C(C)=O (stereo unspecified) | 847 | 71 |  | 8 |  |  |  | 
7 | CC(=O)C(=Cc1cc(Cl)cc(Cl)c1OCC(=O)O)C(C)=O |  |  |  |  |  |  |  | Activity [6]: 244 uEq/min; Activity [7]: 50 uEq/min; Activity [1]: 3 mL/min
8 | CC(=O)C(=Cc1cc(Cl)ccc1OCC(=O)O)C(C)=O |  |  |  |  | 94 | 20 | 2 | 
9 | CC(=O)C(C(C)=O)C(Sc1ccccc1C(=O)O)c1ccc(OCC(=O)O)c(Cl)c1Cl (stereo unspecified) | 802 | 124 | 913 | 7 |  |  |  | 
10 | CC(=O)C(=Cc1ccc(OCC(=O)O)cc1)C(C)=O |  |  |  |  | 336 | 106 | 4 | 
11 | CC(=O)C(=Cc1ccc(OCC(=O)O)c(Cl)c1Cl)C(C)=O |  | 104 |  | 19 |  |  |  | Activity [11]: 984 uEq/min; Activity [12]: 87 uEq/min; Activity [13]: 9 mL/min; Activity [14]: 492 mL; Activity [15]: 7 milliequivalent; Activity [16]: 762 mL; Activity [17]: 30 milliequivalent; Activity [18]: 6 milliequivalent
12 | CC(=O)C(C(C)=O)C(SCC(=O)O)c1ccc(OCC(=O)O)c(Cl)c1Cl (stereo unspecified) | 1569 | 178 | 1628 | 4 |  |  |  | Activity [11]: 1424 uEq/min; Activity [12]: 173 uEq/min; Activity [19]: 1991 uEq/min; Activity [13]: 13 mL/min; Activity [20]: 750 mL; Activity [21]: 6 milliequivalent; Activity [22]: 27 milliequivalent; Activity [23]: 34 milliequivalent; Activity [16]: 575 mL; Activity [18]: 3 milliequivalent; Activity [24]: 7 milliequivalent; Activity [25]: 8 milliequivalent
13 | CC(=O)C(Cc1ccc(OCC(=O)O)c(Cl)c1Cl)C(C)=O |  |  |  |  | 198 | 35 | 3 | Activity [26]: 241 uEq/min
14 | CC(=O)C(C(C)=O)C(SCCO)c1ccc(OCC(=O)O)c(Cl)c1Cl (stereo unspecified) | 405 | 80 | 447 | 5 |  |  |  | 
15 | O=C(O)COc1ccc(C=C2C(=O)C=CC2=O)c(Cl)c1Cl |  |  |  |  | 213 | 94 | 4 | 
16 | CCC(=O)/C(=C/c1ccc(OCC(=O)O)c(Cl)c1Cl)C(C)=O | 2025 | 13 | 1936 | 16 |  |  |  | 
17 | O=C(O)COc1ccc(C=C2C(=O)c3ccccc3C2=O)c(Cl)c1Cl |  |  |  |  | 118 | 44 | 2 | Activity [26]: 29 uEq/min
18 | CC(=O)C(=Cc1ccc(OCC(=O)O)c(C)c1C)C(C)=O |  | 58 |  |  |  |  |  | 
19 | C=C(CC)C(=O)c1ccc(OCC(=O)O)c(Cl)c1Cl [ETHACRYNIC ACID] | 188 | 52 | 244 | 6 | 2989 | 194 | 22 | Activity [26]: 3324 uEq/min; Activity [27]: 37 milliequivalent; Activity [28]: 7 milliequivalent; Activity [29]: 42 milliequivalent; Activity [30]: 571 mL; half-life [31]: < 1 min; Activity [14]: 560 mL; Activity [15]: 5 milliequivalent; Activity [32]: 26 milliequivalent; Activity [17]: 21 milliequivalent
20 | CC(=O)/C(=C\c1ccc(OCC(=O)O)c(Cl)c1Cl)C(=O)c1ccccc1 |  |  |  |  | 583 | 105 | 6 | 
